Compound activity as filed in PubChem.
MT1-MMP act inh: MT1-MMP (human) activation inhibition; P50281; HT1080 RFP-PRO-GFP cells, GFP/RFP ratio fluorescence, overnight; percent of plate control window, DMSO zero; GFP/RFP ratio change, % at 20 µM; 360,000 compounds, 0.061% hits;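 active = GFP/RFP ratio change of at least 30% with cell ATP level not reduced by more than half and red fluorescence within 50% of control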
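Assay system: RFP-PRO-GFP reporter HT1080 cells; read-out basis: GFP/RFP fluorescence ratio; benchmarks: DMSO wells and RFP-L50D-GFP cells; doses: 20 µM single dose, 1% DMSO; schedule: overnight cell settling, then overnight compound exposure, 37 °C, 5% CO2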
CTSL1 counter: cathepsin L1 inhibition, PFM18AAP counter-screen | recombinant F. hepatica cathepsin L1, Z-Leu-Arg-MCA fluorescence | inhibition, % at 5.96 µM | 300,000 compounds, 0.49% hits | AID 1906;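 active = inhibition above the mean of all tested compounds plus 3 SD, set per screening campaign, cut at about 17% in these data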
DAGLB inhibitor: diacylglycerol lipase beta (human) inhibition. Q8NCG7. HEK293T DAGLB membrane lysate, EnzChek fluorogenic substrate. inhibition, % at 5.17 µM. 340,000 compounds, 0.059% hits. AID 504411; in the data active = inhibition above about 34%
NRP1-CendR mod: alters CendR peptide binding to human NRP-1 | O14786 | inhibition, % at 25 µM | 360,000 compounds, 0.85% hits | FAM-RPARPAR peptide binding to NRP-1, fluorescence polarization;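 active = inhibition or corrected inhibition above about 18%, plus a signal ratio from 0.5 to 1.5, limit read from the data, passing the limit was not always enough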
UCH37 DUB inh: inhibitors of human deubiquitinating enzyme UCH37 | Q9Y5K5 | 330,000 compounds, 0.33% hits | AID 588478 | inhibition, % (test concentration not listed) | purified proteasome/UCH37, Ub-AMC cleavage fluorescence;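 active = mean inhibition over replicate wells above about 20%, limit read from the data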
Target sequence (Q9Y5K5 whole entry, looked up): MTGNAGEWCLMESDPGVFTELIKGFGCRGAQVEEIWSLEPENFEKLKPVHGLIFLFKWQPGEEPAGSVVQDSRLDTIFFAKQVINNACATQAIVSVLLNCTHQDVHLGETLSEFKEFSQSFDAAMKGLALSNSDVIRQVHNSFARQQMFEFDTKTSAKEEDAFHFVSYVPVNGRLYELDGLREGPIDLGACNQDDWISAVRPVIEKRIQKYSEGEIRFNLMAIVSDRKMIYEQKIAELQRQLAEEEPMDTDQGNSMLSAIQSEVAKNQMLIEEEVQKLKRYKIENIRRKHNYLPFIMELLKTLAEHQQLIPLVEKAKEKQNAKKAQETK
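Material: Human UCH37 enzyme supplied as purified proteasome complex | Schedule: 30 min preincubation with enzyme, 25 min cleavage at room temperature | Detection: AMC fluorescence 355/460 nm | Measure: % inhibition of Ub-AMC cleavage fluorescence | Controls: Wells without proteasome as full block, compound-free enzyme plus substrate as uninhibited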
DAGLB confirm: DAGLB (human) inhibition, confirmation screen; shares compounds with DAGLB inhibitor; HEK293T DAGLB membrane lysate, EnzChek fluorogenic substrate; inhibition, % at 5.17 µM; 190 compounds, 73% hits; AID 504445;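 active = mean inhibition over triplicate wells above a set limit taken from the primary lipase screen, cut at about 34% in these data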
Hits are given with their value; . = inactive; / = not tested or not shown. In the library only some 1.5% were active in any assay of this set; here they are far more common.

SMILES	MT1-MMP act inh	CTSL1 counter	DAGLB inhibitor	NRP1-CendR mod	UCH37 DUB inh	others
CCOC(=O)C1=CC[C@@H](c2cccc(C)c2)N(S(=O)(=O)c2ccc(C)cc2)[C@H]1C(=O)OCC	.	/	.	.	.
Cn1c(=O)c(Nc2ccc(O)cc2)c2c3c(cccc31)C(=O)c1ccccc1-2	.	.	44	81	.
Cc1cc(=O)oc(C)c1C(=O)Nc1ccc2nsnc2c1	.	.	.	27	.
Cc1cc(/C=N/NC(N)=S)c(C)n1-c1cccc(Cl)c1	.	.	.	.	/
CCOc1ccc(CNC(=S)N/N=C/c2ccncc2)cc1	.	.	.	.	/
CC(CC(=O)NCCCN1CCOCC1)=NNC(=O)COc1cccc2ccccc12	/	/	/	/	.
CN(C)C(=O)COc1ccc2ccc(=O)oc2c1	.	.	.	.	.
COc1cc(C=NNC(=O)c2ccc(Cl)cc2)ccc1Oc1ccc([N+](=O)[O-])cn1	/	/	/	/	.
CC(=O)Nc1ccc(C(=O)N2CCCCC2c2cc(C(=O)Nc3ccccc3Cl)no2)cc1 (stereo not drawn)	.	/	/	24	/
CC(C)CNC(=O)C(=O)NN=Cc1cccs1	/	/	/	/	.
O=c1cc(N2CCc3ccccc3C2)[nH]c(=O)n1-c1ccccc1Cl	.	.	.	.	.
Cc1ccc(C(=O)NCCN2C3=NC[C@H](C)N3C[C@H]2Cc2ccc(O)cc2)cc1Br	.	.	.	25	.
COc1cc(C=NNC(=O)c2cc(-c3ccccc3)nc3ccccc23)ccc1O	/	/	/	/	.
Cc1ccc(OCC(=O)NN=Cc2ccco2)c(C)c1	/	/	/	/	.
CC(C)(Cc1ccc(O)cc1)NC(=O)CC(=O)NN=Cc1ccc(Cl)cc1	/	/	/	/	.
CCN1CCN(c2nc(-c3ccccc3)nc3ccccc23)CC1	.	.	.	.	.
C=CCC[C@H](Cc1ccc(F)cc1)C(=O)OC[C@@H](Cc1c[nH]c2ccccc12)NC(=O)[C@@H](CC=C)CC(=O)N[C@@H](CO)Cc1ccccc1	.	/	.	.	.
Cc1ccc2cc(C3C(C#N)=C(N)Oc4c3ccc3cccnc43)c(=O)[nH]c2c1 (stereo not drawn)	.	.	36.0	.	.	DAGLB confirm=.
Cn1c(=O)n(C)c2cc(NC(=O)CCl)ccc21	.	24	.	.	.
O=C(c1ccc(Cn2c(=O)[nH]c3ccccc3c2=O)cc1)N1CCN(c2ccc(Cl)cc2)CC1	.	.	.	25	.
COc1ccccc1Cn1c(=S)[nH]c2cc(C(=O)N3CCCC3)ccc2c1=O	.	.	.	30.8	.
COc1ccc(S(=O)(=O)N(C)CC(=O)N2CCCCC2)cc1Cl	.	.	.	27	.
CCOC(=O)C1CCN(C2=C(NS(=O)(=O)c3ccc(Br)cc3)C(=O)c3ccccc3C2=O)CC1	.	.	.	.	23
Cc1c(N=C2C=C(Br)C(=O)C(Br)=C2)c(=O)n(-c2ccccc2)n1C	.	/	.	.	.
CCc1c(C)nc(SCC(=O)Nc2nc(-c3ccc(OC)cc3)cs2)[nH]c1=O	.	.	.	.	.
SMILES	MT1-MMP act inh	CTSL1 counter	DAGLB inhibitor	NRP1-CendR mod	UCH37 DUB inh	others
COc1ccc(NC(=O)Nc2ccc(Br)cn2)cc1OC	.	.	.	47	.
O=C(N/N=C/c1cc(Br)c(Br)o1)c1cccnc1	.	.	.	31	/
N#CC(c1ccc([N+](=O)[O-])cc1)C(CC(=O)c1ccccc1)c1ccccc1 (stereo not drawn)	.	/	.	28	.
C/C(CC1CC(COCCC(C)C)OC1=O)=N\NC(N)=S (stereo not drawn)	.	21	.	.	/
Cc1ccccc1NC(=S)N1CCCC(c2nc3ccccc3[nH]2)C1 (stereo not drawn)	.	.	.	23	.
CSc1ccc(C=NNc2cccc(C(=O)O)c2)cc1	/	/	/	/	.
O=C(O)CN1C(=O)/C(=C/c2ccsc2)SC1=S	.	.	/	.	.
Clc1cc(Br)ccc1OCCOCCN1CCCC1	.	.	.	.	.
O=C1C(Cl)=C(N2CCOCC2)C(=O)N1c1ccc(Br)cc1	/	35	.	.	.
CCCCNC(=O)CSc1nc2ccc(C)cc2[nH]1	.	.	.	35	.
O=C(NN=Cc1cccc(F)c1)c1c(O)c2ccccc2[nH]c1=O	/	/	/	/	.
COc1ccc(N(/N=C2\Sc3ccccc3C2=O)C(C)=O)cc1	.	/	.	.	/
COc1ccc2c(c1)C(=O)c1ccccc1CO2	.	.	.	.	.
N#C/C(=C\c1ccc(O)c(O)c1)C(=O)NCCCc1ccccc1	.	.	40.3	.	.	DAGLB confirm=.
CC(C)C1C(C#N)=C(N)Oc2n[nH]c(-c3cccs3)c21 (stereo not drawn)	.	.	.	.	.
NC(=O)c1ccccc1N	/	.	.	.	.
CCCS(=O)(=O)N1CCC(Cc2ccc(OC)cc2)(C(=O)OCC)CC1	.	.	.	39	.
COc1ccccc1NC1=C(Cl)C(=O)N(c2ccccc2)C1=O	.	.	.	.	.
COc1cc(C(C(=O)NC2CCCC2)N(Cc2ccco2)C(=O)c2snc(C(N)=O)c2N)cc(OC)c1OC (stereo not drawn)	.	.	.	.	.
N#CC1=C(N)C(C#N)(C#N)[C@H](c2ccncc2)[C@H]2CN(C(=O)OCc3ccccc3)CC=C12	.	19	.	.	.
CC(C)(C)OC(=O)N1CC=C2C(C#N)=C(N)C(C#N)(C#N)[C@H](c3cccnc3)[C@H]2C1	.	.	.	.	.
Cc1cc(C)n2c(Nc3ccc4c(c3)OCCO4)c(-c3ccccn3)nc2n1	.	/	/	21	/
COc1ccc(NC(=O)C(=O)NN=Cc2cccnc2)c(OC)c1	/	/	/	/	.
Cc1c(/C(O)=C2/C(=O)C(=O)N(CCN3CCOCC3)C2c2cccnc2)cnn1-c1ccccc1 (stereo not drawn)	.	.	.	.	22
COc1ccc(C=NN=C2SC(CC(=O)O)C(=O)N2c2ccc(O)cc2)cc1OC (stereo not drawn)	/	/	/	/	.
SMILES	MT1-MMP act inh	CTSL1 counter	DAGLB inhibitor	NRP1-CendR mod	UCH37 DUB inh	others
COc1ccc(NC(=O)c2oc3ccccc3c2NC(=O)C2CC2)cc1OC	.	.	.	30	.
CCN1CCN(C2=C(NS(=O)(=O)c3ccc(Br)cc3)C(=O)c3ccccc3C2=O)CC1	.	20	.	.	.
CN(C[C@H](Cc1ccccc1)N(C[C@H](c1ccccc1)N(CCc1ccccc1)N=O)N=O)N=O	.	.	.	.	.
ON=C1CCC(=NO)c2nn(-c3ccccc3Cl)nc21	/	/	/	/	.
CCn1c(C(C#N)=NO)nc2ccccc21	/	/	/	/	.
O=C(O)c1ccc(CSc2nnc(COc3ccc(Cl)cc3Cl)o2)cc1	.	40	.	.	.
O=C1S/C(=C/c2ccc(N3CCOCC3)o2)C(=O)N1Cc1c(F)cccc1Cl	.	49	.	.	.
O=c1[nH]c(Nc2ccc(F)cc2)cc2ccccc12	.	58	.	.	.
